Series [1] addresses T1, Progesterone receptor (Homo sapiens) (UniProt P06401).
T1 sequence (whole entry): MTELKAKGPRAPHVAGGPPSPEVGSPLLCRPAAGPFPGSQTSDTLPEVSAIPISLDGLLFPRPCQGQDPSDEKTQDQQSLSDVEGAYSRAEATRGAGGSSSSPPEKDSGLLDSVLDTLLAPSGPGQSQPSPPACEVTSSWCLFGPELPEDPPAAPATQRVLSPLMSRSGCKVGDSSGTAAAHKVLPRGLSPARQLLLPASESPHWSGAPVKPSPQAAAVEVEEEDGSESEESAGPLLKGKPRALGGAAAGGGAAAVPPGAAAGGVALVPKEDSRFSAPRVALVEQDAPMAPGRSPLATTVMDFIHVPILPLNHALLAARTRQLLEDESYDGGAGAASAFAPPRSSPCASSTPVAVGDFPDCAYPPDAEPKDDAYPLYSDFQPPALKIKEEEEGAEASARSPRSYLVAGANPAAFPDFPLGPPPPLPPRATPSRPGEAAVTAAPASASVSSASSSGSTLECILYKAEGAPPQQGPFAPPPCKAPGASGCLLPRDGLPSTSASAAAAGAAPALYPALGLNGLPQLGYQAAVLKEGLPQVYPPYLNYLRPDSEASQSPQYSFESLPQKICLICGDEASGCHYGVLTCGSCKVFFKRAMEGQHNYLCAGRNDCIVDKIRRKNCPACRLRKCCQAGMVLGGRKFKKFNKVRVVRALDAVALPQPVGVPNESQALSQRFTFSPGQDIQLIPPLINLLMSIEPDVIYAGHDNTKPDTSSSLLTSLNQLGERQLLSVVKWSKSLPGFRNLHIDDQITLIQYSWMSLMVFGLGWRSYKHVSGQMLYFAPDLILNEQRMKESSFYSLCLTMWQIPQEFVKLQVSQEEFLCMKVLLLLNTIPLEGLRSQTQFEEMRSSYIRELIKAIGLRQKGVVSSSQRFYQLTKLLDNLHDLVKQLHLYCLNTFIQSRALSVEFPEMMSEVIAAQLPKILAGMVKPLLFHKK
Briefly: Agonist activity at human progesterone receptor expressed in CHO-K1 cells harboring firefly luciferase gene after 20 hrs by One-Glo luciferase reporter gene assay. The format is cell-based. In outline: (§1)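 Cell-based luciferase reporter assays for GR, AR and PR, run in agonist and antagonist modes. Potency and Emax are averages of at least two determinations, reported with SD.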

In the next series the target is T2, Androgen receptor (Homo sapiens, UniProt P10275).
T2 sequence (P10275 whole entry): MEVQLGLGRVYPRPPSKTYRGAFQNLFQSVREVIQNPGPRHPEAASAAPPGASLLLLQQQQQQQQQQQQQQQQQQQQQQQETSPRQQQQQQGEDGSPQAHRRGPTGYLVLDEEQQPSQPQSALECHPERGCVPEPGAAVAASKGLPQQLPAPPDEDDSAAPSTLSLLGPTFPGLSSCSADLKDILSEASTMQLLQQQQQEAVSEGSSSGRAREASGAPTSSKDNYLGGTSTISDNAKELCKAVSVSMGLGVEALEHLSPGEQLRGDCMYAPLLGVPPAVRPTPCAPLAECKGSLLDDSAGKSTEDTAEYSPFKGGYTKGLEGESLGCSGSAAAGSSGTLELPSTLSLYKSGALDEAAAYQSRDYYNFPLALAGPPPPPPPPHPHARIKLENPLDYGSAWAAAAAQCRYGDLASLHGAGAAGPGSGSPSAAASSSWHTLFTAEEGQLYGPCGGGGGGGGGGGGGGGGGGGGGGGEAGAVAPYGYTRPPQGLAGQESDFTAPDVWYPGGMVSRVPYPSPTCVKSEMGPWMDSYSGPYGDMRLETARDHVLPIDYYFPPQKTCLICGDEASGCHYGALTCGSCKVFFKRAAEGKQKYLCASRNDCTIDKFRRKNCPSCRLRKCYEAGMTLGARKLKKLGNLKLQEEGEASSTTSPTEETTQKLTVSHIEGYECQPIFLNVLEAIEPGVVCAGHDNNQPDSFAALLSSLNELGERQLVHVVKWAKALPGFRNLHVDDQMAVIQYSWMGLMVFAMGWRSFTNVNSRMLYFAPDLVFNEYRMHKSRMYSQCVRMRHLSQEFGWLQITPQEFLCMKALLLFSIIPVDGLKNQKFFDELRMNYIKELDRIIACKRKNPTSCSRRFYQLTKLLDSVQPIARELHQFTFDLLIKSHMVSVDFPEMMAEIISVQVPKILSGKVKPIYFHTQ
Put plainly: Agonist activity at human androgen receptor in human LNCAP cells harboring firefly luciferase gene after 20 hrs by One-Glo luciferase reporter gene assay. The format is cell-based.

A further series concerns Mus musculus. Put plainly: In vivo antagonist activity at glucocorticoid receptor in tumor of human HCC1806 cells xenografted in hsd:athymic Nude-Foxn1nu mouse assessed as reduction in cortisol-stimulated FKBP5 mRNA expression at 150 mg/kg, po administered as single dose via gavage and measured at 3 hrs post cortisol addition by qRT-PCR analysis (reference value: 2.3 to 4). It counts as functional. In outline:
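HCC1806 TNBC xenograft tumors in mice. Cortisol 5 mg/kg given orally as a bolus to activate GR. The compound was given as a single oral gavage dose of 150 mg/kg, with vehicle controls. Tumors were collected 3 and 6 h after cortisol, and FKBP5 mRNA was measured by RT-qPCR relative to vehicle. n = 3 mice/group. One-way ANOVA with Dunnett's test versus vehicle.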

Series [2] is described as follows: Solubility of compound in PBS at pH 7.4. The format is physicochemical.
The next series concerns the target T3, Progesterone receptor (Homo sapiens, UniProt P06401).
T3 sequence (P06401 whole entry): T1 sequence (whole entry)
Briefly: Antagonist activity at human progesterone receptor expressed in CHO-K1 cells harboring firefly luciferase gene after 20 hrs by One-Glo luciferase reporter gene assay. It counts as cell-based. In outline:
as §1

Series [3] can be described thus: Half-life in mini-pig at 0.5 mg/kg, iv. Particulars: in vivo. It counts as ADME, organism-based, Sus scrofa domesticus.
In a further series the target is CYP3A4 (Homo sapiens, UniProt P08684). Briefly: Inhibition of CYP3A4 (unknown origin) at 10 uM using midazolam as substrate relative to control. The format is ADME. Particulars: probe midazolam.
Series [4] is described as follows: Solubility of compound in fasted state simulated gastric fluid at pH 1.2. It counts as physicochemical.
A short description of series [5]: Oral bioavailability in mini-pig at 5 mg/kg. Conditions: in vivo. The format is ADME, organism-based, Sus scrofa domesticus.
Series [6] in a line: Toxicity in female rat assessed as effect on ovarian weight at 250 mg/kg/day, po administered once daily via gavage for 14 days. The format is organism-based. Particulars: in vivo, 336 h.

pEC50, pIC50: −log10 of the molar value. Values after ≈ are worked out from the molar mass of the structure shown. Active and inactive are the calls of the source. The rule behind the calls is not given here.

Sequence of CYP3A4 (P08684 whole entry): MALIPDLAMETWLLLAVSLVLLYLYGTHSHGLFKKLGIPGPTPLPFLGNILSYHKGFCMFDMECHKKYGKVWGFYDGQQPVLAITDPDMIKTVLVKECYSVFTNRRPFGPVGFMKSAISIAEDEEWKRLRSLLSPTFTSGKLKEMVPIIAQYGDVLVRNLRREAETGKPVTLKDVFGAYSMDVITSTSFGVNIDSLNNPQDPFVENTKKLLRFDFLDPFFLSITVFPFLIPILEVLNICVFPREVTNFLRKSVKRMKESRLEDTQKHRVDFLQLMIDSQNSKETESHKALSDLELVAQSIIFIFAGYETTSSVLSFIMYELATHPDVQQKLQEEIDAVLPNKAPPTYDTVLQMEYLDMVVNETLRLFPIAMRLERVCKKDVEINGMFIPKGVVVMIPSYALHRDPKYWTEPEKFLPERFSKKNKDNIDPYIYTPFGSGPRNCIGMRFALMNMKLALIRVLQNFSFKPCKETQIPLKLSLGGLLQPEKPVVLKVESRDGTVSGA

Consider `CC#C[C@]1(O)CC[C@H]2[C@@H]3CCC4=CC(=O)CC[C@]4(C)[C@H]3[C@@H](c3ccc(N(C)C)cc3)C[C@@]21C`, for which the agonist activity entry in series [1] was “inactive”. The pEC50 at Androgen receptor is < 5.60. Besides, the “fold change (FC)” value in the series with Mus musculus turned out to be 2.8. The solubility in series [2] is 20.6 µM (≈ 9.18 µg/mL); in series [4] it was 1130 µM (≈ 504 µg/mL). For the same compound, the pIC50 against Progesterone receptor was 5.95. Besides, the half-life in [3] is 2.71 h. Also, 10 µM produced 34% inhibition on CYP3A4. Moreover, the bioavailability in series [5] is 35.9%. The Activity entry in series [6] was “Non-Toxic”.

The values are drawn from ChEMBL document CHEMBL4406804, “Discovery of a Potent Steroidal Glucocorticoid Receptor Antagonist with Enhanced Selectivity against the Progesterone and Androgen Receptors (OP-3633)” (J Med Chem, 2019).
